Assay results: ChEMBL document CHEMBL4373711, “Development of 3,5-Dinitrophenyl-Containing 1,2,4-Triazoles and Their Trifluoromethyl Analogues as Highly Efficient Antitubercular Agents Inhibiting Decaprenylphosphoryl-β-d-ribofuranose 2'-Oxidase” (J Med Chem, 2019)
In brackets after ≈: the same amount, converted by molar mass.

Tests used:
[1] = system: Mycobacterium tuberculosis; assay: Antimycobacterial activity against multi-drug resistant Mycobacterium tuberculosis Praha 1 after 14 days; type: functional; settings: for MIC99: Praha 1, 336 h
How it was run: (§1)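 M. tuberculosis strains (H37Rv and clinical MDR/XDR isolates) tested by microdilution in Šula's semisynthetic medium. Compounds were dissolved in DMSO and tested at 32 to 0.03 µM in twofold steps. Inoculum was a 1.0 McFarland suspension diluted 10-3. Plates were incubated at 37 °C and read at 14 and 21 days.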

[2] = system: Mycobacterium tuberculosis; assay: Antimycobacterial activity against multi-drug resistant Mycobacterium tuberculosis Praha 1 after 21 days; type: functional; settings: Praha 1, 504 h; how it was run: as §1
[3] = system: Mycobacterium tuberculosis; assay: Antimycobacterial activity against multi-drug resistant Mycobacterium tuberculosis Praha 4 after 14 days; settings: Praha 4, 336 h
[4] = system: Mycobacterium tuberculosis; assay: Antimycobacterial activity against multi-drug resistant Mycobacterium tuberculosis Praha 4 after 21 days; type: functional; settings: Praha 4, 504 h; how it was run: as §1
[5] = system: Mycobacterium tuberculosis; assay: Antimycobacterial activity against multi-drug resistant Mycobacterium tuberculosis 9449/2007 after 21 days; type: functional; settings: for MIC99: 9449/2007, 504 h; how it was run: as §1
[6] = system: Mycobacterium tuberculosis; assay: Antimycobacterial activity against multi-drug resistant Mycobacterium tuberculosis 9449/2007 after 14 days; type: functional; settings: 9449/2007, 336 h; how it was run: as §1
[7] = system: Mycobacterium tuberculosis; assay: Antimycobacterial activity against multi-drug resistant Mycobacterium tuberculosis 234/2005 after 21 days; type: functional; settings: 234/2005, 504 h; how it was run: as §1
[8] = system: Mycobacterium tuberculosis; assay: Antimycobacterial activity against multi-drug resistant Mycobacterium tuberculosis 7357/1998 after 21 days; type: functional; settings: for MIC99: 7357/1998, 504 h; how it was run: as §1
[9] = system: Mycobacterium tuberculosis; assay: Antimycobacterial activity against multi-drug resistant Mycobacterium tuberculosis 7357/1998 after 14 days; type: functional; settings: 7357/1998, 336 h; how it was run: as §1
[10] = system: Mycobacterium tuberculosis; assay: Antimycobacterial activity against multi-drug resistant Mycobacterium tuberculosis 8666/2010 after 14 days; type: functional; settings: for MIC99: 8666/2010, 336 h; how it was run: as §1
[11] = system: Mycobacterium tuberculosis; assay: Antimycobacterial activity against multi-drug resistant Mycobacterium tuberculosis 8666/2010 after 21 days; type: functional; settings: 8666/2010, 504 h; how it was run: as §1
[12] = system: Mycobacterium tuberculosis; assay: microbe, parasite or virus in culture; settings: 234/2005, 336 h

Compound | MIC99 [1] [µM] | MIC99 [2] [µM] | MIC99 [3] [µM] | MIC99 [4] [µM] | MIC99 [5] [µM] | MIC99 [6] [µM] | MIC99 [7] [µM] | MIC99 [8] [µM] | MIC99 [9] [µM] | MIC99 [10] [µM] | MIC99 [11] [µM] | MIC99 [12] [µM] | MIC>99 [1] [µM] | MIC>99 [5] [µM] | MIC>99 [8] [µM] | MIC>99 [10] [µM]
COc1ccc(CSc2nnc(-c3cc([N+](=O)[O-])cc(C(F)(F)F)c3)n2Cc2ccccc2)cc1 | 0.5 (≈ 0.25 µg/mL) | 0.5 (≈ 0.25 µg/mL) | 0.5 (≈ 0.25 µg/mL) | 0.5 (≈ 0.25 µg/mL) | 0.5 (≈ 0.25 µg/mL) | 0.5 (≈ 0.25 µg/mL) | 2 (≈ 1 µg/mL) | 0.5 (≈ 0.25 µg/mL) | 0.5 (≈ 0.25 µg/mL) | 0.5 (≈ 0.25 µg/mL) | 0.5 (≈ 0.25 µg/mL) | 1 (≈ 0.501 µg/mL) | – | – | – | –
GENTAMICIN | – | – | – | – | – | – | – | – | – | – | – | – | 1 | 1 | 1 | 2
Cn1c(SCc2ccc(Cl)c(Cl)c2)nnc1-c1cc([N+](=O)[O-])cc([N+](=O)[O-])c1 | 0.06 (≈ 0.0264 µg/mL) | 0.06 (≈ 0.0264 µg/mL) | 0.06 (≈ 0.0264 µg/mL) | 0.06 (≈ 0.0264 µg/mL) | 0.06 (≈ 0.0264 µg/mL) | 0.06 (≈ 0.0264 µg/mL) | 0.06 (≈ 0.0264 µg/mL) | 0.06 (≈ 0.0264 µg/mL) | 0.06 (≈ 0.0264 µg/mL) | 0.06 (≈ 0.0264 µg/mL) | 0.06 (≈ 0.0264 µg/mL) | 0.06 (≈ 0.0264 µg/mL) | – | – | – | –
CC1COc2c(N3CCN(C)CC3)c(F)cc3c(=O)c(C(=O)O)cn1c23 (configuration not stated) [OFLOXACIN] | – | – | > 16 | – | – | – | – | – | – | – | – | – | – | – | – | –
Cn1c(SCc2ccccc2)nnc1-c1cc([N+](=O)[O-])cc([N+](=O)[O-])c1 | 0.03 (≈ 0.0111 µg/mL) | 0.03 (≈ 0.0111 µg/mL) | 0.03 (≈ 0.0111 µg/mL) | 0.03 (≈ 0.0111 µg/mL) | 0.03 (≈ 0.0111 µg/mL) | 0.03 (≈ 0.0111 µg/mL) | 0.03 (≈ 0.0111 µg/mL) | 0.03 (≈ 0.0111 µg/mL) | 0.03 (≈ 0.0111 µg/mL) | 0.03 (≈ 0.0111 µg/mL) | 0.03 (≈ 0.0111 µg/mL) | 0.03 (≈ 0.0111 µg/mL) | – | – | – | –
O=[N+]([O-])c1cc(-c2nnc(SCc3ccc(Br)cc3)n2Cc2ccccc2)cc([N+](=O)[O-])c1 | 0.125 (≈ 0.0658 µg/mL) | 0.25 (≈ 0.132 µg/mL) | 0.125 (≈ 0.0658 µg/mL) | 0.25 (≈ 0.132 µg/mL) | 0.125 (≈ 0.0658 µg/mL) | 0.25 (≈ 0.132 µg/mL) | 0.25 (≈ 0.132 µg/mL) | 0.125 (≈ 0.0658 µg/mL) | 0.25 (≈ 0.132 µg/mL) | 0.25 (≈ 0.132 µg/mL) | 0.25 (≈ 0.132 µg/mL) | 0.125 (≈ 0.0658 µg/mL) | – | – | – | –
CCCCCCn1c(SCc2cc([N+](=O)[O-])cc([N+](=O)[O-])c2)nnc1-c1ccccc1 | 1 (≈ 0.442 µg/mL) | 2 (≈ 0.883 µg/mL) | 2 (≈ 0.883 µg/mL) | 4 (≈ 1.77 µg/mL) | 1 (≈ 0.442 µg/mL) | 2 (≈ 0.883 µg/mL) | 2 (≈ 0.883 µg/mL) | 1 (≈ 0.442 µg/mL) | 2 (≈ 0.883 µg/mL) | 1 (≈ 0.442 µg/mL) | 2 (≈ 0.883 µg/mL) | 2 (≈ 0.883 µg/mL) | – | – | – | –
CCn1c(SCc2ccccc2)nnc1-c1cc([N+](=O)[O-])cc([N+](=O)[O-])c1 | 0.03 (≈ 0.0116 µg/mL) | 0.03 (≈ 0.0116 µg/mL) | 0.03 (≈ 0.0116 µg/mL) | 0.03 (≈ 0.0116 µg/mL) | 0.03 (≈ 0.0116 µg/mL) | 0.03 (≈ 0.0116 µg/mL) | 0.03 (≈ 0.0116 µg/mL) | 0.03 (≈ 0.0116 µg/mL) | 0.03 (≈ 0.0116 µg/mL) | 0.03 (≈ 0.0116 µg/mL) | 0.03 (≈ 0.0116 µg/mL) | 0.03 (≈ 0.0116 µg/mL) | – | – | – | –
CCCCCCCCSc1nnc(-c2cc([N+](=O)[O-])cc([N+](=O)[O-])c2)n1Cc1ccccc1 | 0.125 (≈ 0.0587 µg/mL) | 0.25 (≈ 0.117 µg/mL) | 0.125 (≈ 0.0587 µg/mL) | 0.25 (≈ 0.117 µg/mL) | 0.125 (≈ 0.0587 µg/mL) | 0.25 (≈ 0.117 µg/mL) | 0.25 (≈ 0.117 µg/mL) | 0.125 (≈ 0.0587 µg/mL) | 0.25 (≈ 0.117 µg/mL) | 0.125 (≈ 0.0587 µg/mL) | 0.25 (≈ 0.117 µg/mL) | 0.125 (≈ 0.0587 µg/mL) | – | – | – | –
Cn1c(SCc2ccc(Cl)cc2)nnc1-c1cc([N+](=O)[O-])cc([N+](=O)[O-])c1 | 0.125 (≈ 0.0507 µg/mL) | 0.125 (≈ 0.0507 µg/mL) | 0.06 (≈ 0.0243 µg/mL) | 0.125 (≈ 0.0507 µg/mL) | 0.125 (≈ 0.0507 µg/mL) | 0.125 (≈ 0.0507 µg/mL) | 0.125 (≈ 0.0507 µg/mL) | 0.125 (≈ 0.0507 µg/mL) | 0.125 (≈ 0.0507 µg/mL) | 0.125 (≈ 0.0507 µg/mL) | 0.125 (≈ 0.0507 µg/mL) | 0.125 (≈ 0.0507 µg/mL) | – | – | – | –
CO[C@H]1/C=C/O[C@@]2(C)Oc3c(C)c(O)c4c(O)c(c(/C=N/N5CCN(C)CC5)c(O)c4c3C2=O)NC(=O)/C(C)=C\C=C\[C@H](C)[C@H](O)[C@@H](C)[C@@H](O)[C@@H](C)[C@H](OC(C)=O)[C@@H]1C [RIFAMPIN] | > 8 | – | > 8 | – | > 8 | – | – | > 8 | – | > 8 | – | > 8 | – | – | – | –
